Experimental data from ChEMBL document CHEMBL3421623 (J Med Chem, 2015).

How the values were obtained:
[1] = target: T1, Aromatase (Homo sapiens, UniProt P11511); test: Inhibition of human recombinant aromatase using 7-methoxy-trifluoromethylcoumarin as substrate assessed as formation of fluorescent metabolite after 30 mins by fluorescence assay
T1 sequence (P11511 whole entry): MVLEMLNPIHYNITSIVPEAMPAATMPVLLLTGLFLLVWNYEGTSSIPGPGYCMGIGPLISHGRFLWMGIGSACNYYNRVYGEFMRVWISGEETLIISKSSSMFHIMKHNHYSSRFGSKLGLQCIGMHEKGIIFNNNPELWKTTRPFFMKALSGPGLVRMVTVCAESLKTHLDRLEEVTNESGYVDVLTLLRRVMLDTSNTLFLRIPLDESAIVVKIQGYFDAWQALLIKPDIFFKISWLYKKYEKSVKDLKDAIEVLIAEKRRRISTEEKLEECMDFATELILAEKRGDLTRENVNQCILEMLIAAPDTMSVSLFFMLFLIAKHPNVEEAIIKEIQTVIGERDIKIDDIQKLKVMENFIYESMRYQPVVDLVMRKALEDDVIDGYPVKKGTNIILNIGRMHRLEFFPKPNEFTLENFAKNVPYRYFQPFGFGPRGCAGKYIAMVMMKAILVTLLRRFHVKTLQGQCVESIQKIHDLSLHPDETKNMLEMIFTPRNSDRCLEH
Summary of the method: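 Recombinant human CYP19 with MFC substrate, converted to fluorescent HFC, in 0.1 M potassium phosphate pH 7.4. NADPH-regenerating mix (NADP⁺, MgCl₂, glucose-6-phosphate, G6PDH); compound prewarmed 10 min at 37 °C, then 30 min reaction stopped with Tris base in acetonitrile. Activity as % of vehicle control; IC50 from one-site competition fit; Ki from Lineweaver–Burk data by nonlinear regression.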

[2] = target: T2, Estrogen receptor (Homo sapiens) (UniProt P03372); test: Antiestrogenic effect at estrogen receptor in human MCF7 cells assessed as inhibition of E2-induced progesterone receptor mRNA expression at 1000 nM after 24 hrs by real time quantitative PCR; type: cell-based; parameters: scale not given: the % may be the effect or the level left
T2 sequence (whole entry): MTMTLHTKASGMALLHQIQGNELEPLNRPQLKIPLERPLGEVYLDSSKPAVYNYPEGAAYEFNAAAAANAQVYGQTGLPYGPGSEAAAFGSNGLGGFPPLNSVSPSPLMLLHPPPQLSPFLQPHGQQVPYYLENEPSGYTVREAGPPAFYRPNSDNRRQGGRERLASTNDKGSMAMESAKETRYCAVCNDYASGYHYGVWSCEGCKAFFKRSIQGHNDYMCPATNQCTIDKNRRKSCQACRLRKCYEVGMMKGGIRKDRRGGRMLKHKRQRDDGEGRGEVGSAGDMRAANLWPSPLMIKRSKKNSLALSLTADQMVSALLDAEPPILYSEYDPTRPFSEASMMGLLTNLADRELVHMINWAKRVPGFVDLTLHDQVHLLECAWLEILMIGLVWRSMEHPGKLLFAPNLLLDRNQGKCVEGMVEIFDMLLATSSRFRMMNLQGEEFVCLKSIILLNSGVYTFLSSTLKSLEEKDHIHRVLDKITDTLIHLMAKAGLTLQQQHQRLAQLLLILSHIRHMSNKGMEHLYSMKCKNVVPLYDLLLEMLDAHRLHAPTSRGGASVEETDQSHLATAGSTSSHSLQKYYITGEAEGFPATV
Summary of the method: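 MCF-7 cells (10⁵/well) grown in MEM + 10% FBS at 37 °C, 5% CO₂, then preconditioned 72 h in charcoal-stripped FBS. Treated 24 h with 1 μM compound or vehicle (0.1% methanol) plus 10 nM E2 in MEM/10% charcoal-stripped FBS. PGR mRNA extracted after genomic DNA removal and quantified by qPCR (40 cycles, Ct). Reported as % of E2-alone expression (100%); 1 μM endoxifen as positive control.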

[3] = target: T3, Cytochrome P450 1A2 (Homo sapiens, UniProt P05177); test: Inhibition of human recombinant CYP1A2 assessed as metabolism of 3-cyano-7-ethoxycoumarin after 30 mins by fluorescence assay; type: ADME
T3 sequence (P05177 whole entry): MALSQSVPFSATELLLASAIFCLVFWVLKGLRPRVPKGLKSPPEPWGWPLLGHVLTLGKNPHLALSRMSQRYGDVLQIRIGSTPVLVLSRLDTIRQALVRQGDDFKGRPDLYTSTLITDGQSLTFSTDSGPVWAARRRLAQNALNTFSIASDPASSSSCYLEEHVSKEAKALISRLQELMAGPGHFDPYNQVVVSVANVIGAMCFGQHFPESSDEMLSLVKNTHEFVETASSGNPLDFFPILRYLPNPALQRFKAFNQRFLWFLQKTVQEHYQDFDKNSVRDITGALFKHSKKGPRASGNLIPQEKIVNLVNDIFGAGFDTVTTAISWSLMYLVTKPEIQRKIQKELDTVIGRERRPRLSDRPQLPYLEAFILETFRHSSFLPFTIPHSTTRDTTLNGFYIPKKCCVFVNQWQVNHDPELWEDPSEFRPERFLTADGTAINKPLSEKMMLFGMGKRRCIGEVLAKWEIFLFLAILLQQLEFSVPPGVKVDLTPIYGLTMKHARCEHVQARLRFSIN

[4] = target: Cytochrome P450 3A4 (Homo sapiens, UniProt P08684); test: Inhibition of human recombinant CYP3A4 assessed as metabolism of 7-benzyloxy-4-trifluoromethylcoumarin to HFC after 30 mins by fluorescence assay; type: ADME
[5] = target: T4, Estrogen receptor (Homo sapiens, UniProt P03372); test: Displacement of fluorescein-labeled ES2 from human recombinant ERalpha receptor after 2 hrs by fluorescence polarization assay
T4 sequence (P03372 whole entry): T2 sequence (whole entry)
Summary of the method: (§1)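 Fluorescence polarization competition. Compound in methanol or DMSO mixed with ES2 screening buffer (100 mM potassium phosphate, 100 μg/mL BGG, 0.02% NaN₃). Preformed complex added to final 9 nM ES2 with 30 nM ER-α or 20 nM ER-β. Polarization expressed as % of vehicle control; EC50 from one-site competition fit.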

[6] = target: Estrogen receptor beta (Homo sapiens, UniProt Q92731); test: Displacement of fluorescein-labeled ES2 from human recombinant ERbeta receptor after 2 hrs by fluorescence polarization assay; summary of the method: as §1
[7] = target: Cytochrome P450 2D6 (Homo sapiens, UniProt P10635); test: Inhibition of human recombinant CYP2D6 after 30 mins by fluorescence assay; type: ADME
[8] = target: T5, Cytochrome P450 2A6 (Homo sapiens, UniProt P11509); test: Inhibition of human recombinant CYP2A6 assessed as metabolism of coumarin to 7-hydroxycoumarin after 30 mins by fluorescence assay; type: ADME
T5 sequence (P11509 whole entry): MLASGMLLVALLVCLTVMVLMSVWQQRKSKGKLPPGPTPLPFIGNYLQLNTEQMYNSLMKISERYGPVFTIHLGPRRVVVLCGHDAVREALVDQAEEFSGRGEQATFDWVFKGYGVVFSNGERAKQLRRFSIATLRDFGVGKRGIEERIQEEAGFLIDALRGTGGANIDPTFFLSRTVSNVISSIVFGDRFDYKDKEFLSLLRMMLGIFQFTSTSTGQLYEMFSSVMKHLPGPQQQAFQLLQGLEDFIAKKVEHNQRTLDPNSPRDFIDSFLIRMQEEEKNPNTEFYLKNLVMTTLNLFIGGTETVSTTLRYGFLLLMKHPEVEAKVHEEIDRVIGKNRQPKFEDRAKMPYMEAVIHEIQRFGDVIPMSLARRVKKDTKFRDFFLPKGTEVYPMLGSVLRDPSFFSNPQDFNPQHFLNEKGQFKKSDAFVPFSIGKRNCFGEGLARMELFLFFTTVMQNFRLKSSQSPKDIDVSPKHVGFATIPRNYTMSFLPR

[9] = target: Cytochrome P450 3A5 (Homo sapiens, UniProt P20815); test: Inhibition of human recombinant CYP3A5 assessed as metabolism of 7-benzyloxy-4-trifluoromethylcoumarin to HFC after 30 mins by fluorescence assay; type: ADME
Chain of Cytochrome P450 3A5 (P20815 whole entry): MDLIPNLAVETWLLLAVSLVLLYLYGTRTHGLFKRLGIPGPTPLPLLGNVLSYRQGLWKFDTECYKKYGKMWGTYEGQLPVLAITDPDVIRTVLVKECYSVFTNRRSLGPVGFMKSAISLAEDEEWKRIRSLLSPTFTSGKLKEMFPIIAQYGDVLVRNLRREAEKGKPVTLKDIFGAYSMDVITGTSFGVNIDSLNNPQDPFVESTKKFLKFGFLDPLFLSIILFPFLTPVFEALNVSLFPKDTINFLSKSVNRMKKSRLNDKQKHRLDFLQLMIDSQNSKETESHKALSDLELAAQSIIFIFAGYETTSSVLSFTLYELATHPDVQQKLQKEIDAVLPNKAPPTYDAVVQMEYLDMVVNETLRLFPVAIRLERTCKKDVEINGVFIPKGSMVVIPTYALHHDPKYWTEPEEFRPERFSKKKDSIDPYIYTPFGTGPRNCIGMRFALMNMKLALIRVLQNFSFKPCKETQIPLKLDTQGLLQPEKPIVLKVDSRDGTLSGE

Chain of Cytochrome P450 2D6 (P10635 whole entry): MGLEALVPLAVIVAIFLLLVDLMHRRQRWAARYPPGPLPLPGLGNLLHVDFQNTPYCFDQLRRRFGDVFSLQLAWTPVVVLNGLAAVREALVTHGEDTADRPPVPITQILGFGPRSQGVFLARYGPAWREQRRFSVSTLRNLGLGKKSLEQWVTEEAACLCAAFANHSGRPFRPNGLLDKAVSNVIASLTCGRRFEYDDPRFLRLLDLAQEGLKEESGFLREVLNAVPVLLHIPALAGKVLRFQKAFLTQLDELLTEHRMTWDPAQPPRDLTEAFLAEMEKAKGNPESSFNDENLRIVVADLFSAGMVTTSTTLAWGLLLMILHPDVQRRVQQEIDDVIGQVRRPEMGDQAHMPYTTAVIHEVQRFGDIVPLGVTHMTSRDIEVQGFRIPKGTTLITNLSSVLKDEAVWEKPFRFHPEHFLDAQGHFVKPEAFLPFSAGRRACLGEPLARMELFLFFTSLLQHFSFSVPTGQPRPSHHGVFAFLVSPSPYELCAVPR
Chain of Cytochrome P450 3A4 (P08684 whole entry): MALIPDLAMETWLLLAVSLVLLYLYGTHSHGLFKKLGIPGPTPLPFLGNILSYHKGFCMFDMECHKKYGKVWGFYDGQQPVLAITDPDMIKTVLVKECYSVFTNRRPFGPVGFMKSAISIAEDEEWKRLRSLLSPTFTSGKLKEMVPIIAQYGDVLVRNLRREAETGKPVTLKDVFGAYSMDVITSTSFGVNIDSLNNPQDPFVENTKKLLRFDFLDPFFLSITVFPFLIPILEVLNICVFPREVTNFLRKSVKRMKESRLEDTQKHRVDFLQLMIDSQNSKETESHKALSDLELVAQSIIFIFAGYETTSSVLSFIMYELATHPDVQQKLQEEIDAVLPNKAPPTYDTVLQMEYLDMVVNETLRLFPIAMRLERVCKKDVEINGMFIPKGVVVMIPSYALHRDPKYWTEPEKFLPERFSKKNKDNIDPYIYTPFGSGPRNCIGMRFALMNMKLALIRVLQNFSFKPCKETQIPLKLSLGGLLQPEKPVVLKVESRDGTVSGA
Chain of Estrogen receptor beta (Q92731 whole entry): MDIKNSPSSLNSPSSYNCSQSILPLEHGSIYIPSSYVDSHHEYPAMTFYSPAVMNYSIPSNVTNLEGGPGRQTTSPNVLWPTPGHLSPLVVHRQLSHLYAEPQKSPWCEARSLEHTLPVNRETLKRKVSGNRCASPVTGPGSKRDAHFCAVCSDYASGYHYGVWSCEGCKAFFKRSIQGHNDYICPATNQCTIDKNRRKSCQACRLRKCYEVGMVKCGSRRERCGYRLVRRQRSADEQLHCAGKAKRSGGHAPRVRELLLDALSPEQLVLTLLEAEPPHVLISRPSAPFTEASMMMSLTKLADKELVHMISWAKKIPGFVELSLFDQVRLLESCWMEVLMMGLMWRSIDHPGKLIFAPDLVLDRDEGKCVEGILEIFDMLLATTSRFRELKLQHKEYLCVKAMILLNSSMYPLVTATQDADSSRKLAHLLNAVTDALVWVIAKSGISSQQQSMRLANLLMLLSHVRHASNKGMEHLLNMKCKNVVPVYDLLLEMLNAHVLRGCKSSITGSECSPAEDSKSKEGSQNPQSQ

CC/C(=C(/c1ccc(O)cc1)c1ccc(OCCN)cc1)c1ccc(O)cc1 (mixture of isomers)
IC50 [1]: 45 nM | Activity [2]: 14% | IC50 [3]: 207 nM | Ki [3]: 56 nM | IC50 [4]: 1880 nM | Ki [4]: 1640 nM | EC50 [5]: 15 nM | EC50 [6]: 9.5 nM | IC50 [7]: 3600 nM | Ki ([7]; read-out: Ki): 423 nM | Ki [8]: 710 nM | IC50 [9]: 556 nM | Ki [9]: 855 nM
